Source: PubChem
Most compounds without a hit are left out; they make up all but 1.5% or so of the library.
MEX-5 binding = C. elegans MEX-5 TCR-2 RNA binding activity; Q9XUB2; MEX-5/FITC-TCR2 RNA binding, fluorescence polarization; hits give low values; activity score (negative = inhibition of binding), % at 10 µM; 300,000 compounds, 0.38% hits; AID 1832;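 active = inhibition past about -25% in most replicates, and total fluorescence under double the plate's negative control median, limit read from the data; inconclusive = replicates evenly split on the limit, or fluorescence at least double controls; inactive = too little inhibition in most replicates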;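 note: 0% = DMSO and -100% = 5 µM competing unlabeled TCR2 RNA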
CendR NRP1 mod = NRP-1/CendR interaction modulation | O14786 | FAM-RPARPAR peptide binding to NRP-1, fluorescence polarization | inhibition, % at 25 µM | 360,000 compounds, 0.85% hits | AID 602438;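 active = inhibition or corrected inhibition above about 18%, plus a signal ratio from 0.5 to 1.5, limit read from the data, passing the limit was not always enough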
Target sequence (O14786 whole entry, looked up): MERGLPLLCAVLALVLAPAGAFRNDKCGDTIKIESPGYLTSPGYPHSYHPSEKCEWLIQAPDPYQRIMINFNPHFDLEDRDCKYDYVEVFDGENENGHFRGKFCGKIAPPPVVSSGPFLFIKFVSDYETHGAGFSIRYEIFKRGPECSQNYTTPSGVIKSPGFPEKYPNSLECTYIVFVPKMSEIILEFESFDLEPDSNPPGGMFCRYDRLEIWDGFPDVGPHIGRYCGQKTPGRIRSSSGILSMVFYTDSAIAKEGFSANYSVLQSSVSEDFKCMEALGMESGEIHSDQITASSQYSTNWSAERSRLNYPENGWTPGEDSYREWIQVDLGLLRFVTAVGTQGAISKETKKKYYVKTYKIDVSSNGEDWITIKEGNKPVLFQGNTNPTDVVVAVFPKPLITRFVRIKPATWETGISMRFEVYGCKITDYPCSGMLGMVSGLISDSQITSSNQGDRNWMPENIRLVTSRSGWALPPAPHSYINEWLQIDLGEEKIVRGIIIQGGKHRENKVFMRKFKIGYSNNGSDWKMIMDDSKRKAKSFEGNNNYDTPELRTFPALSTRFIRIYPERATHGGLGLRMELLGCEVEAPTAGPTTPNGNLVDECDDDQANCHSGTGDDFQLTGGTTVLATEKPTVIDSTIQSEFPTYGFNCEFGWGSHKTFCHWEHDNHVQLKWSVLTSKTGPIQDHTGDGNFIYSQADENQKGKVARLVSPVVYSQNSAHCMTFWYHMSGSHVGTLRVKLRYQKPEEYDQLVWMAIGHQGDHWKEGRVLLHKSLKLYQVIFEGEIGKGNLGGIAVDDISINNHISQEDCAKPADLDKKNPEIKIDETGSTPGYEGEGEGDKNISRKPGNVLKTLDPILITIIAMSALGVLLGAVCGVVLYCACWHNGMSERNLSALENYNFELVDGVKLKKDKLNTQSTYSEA
HCV core dimer = HCV core protein dimerization inhibition. TR-FRET GST/Flag-core106 dimerization, 1536-well. 300,000 compounds, 0.33% hits. inhibition, % at 5 µM. AID 1899;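 active = inhibition above the mean of all tested compounds plus 3 SD, set per screening campaign, cut at about 45% in these data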
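Assay system: GST-tagged and Flag-tagged HCV core protein residues 1-106 / Times: compound-protein-antibody incubation 4 h at 22.5 °C / Signal: time-resolved FRET, ex 340 nm, em 617 and 671 nm / Evaluation: % inhibition based on acceptor/donor emission ratio / Benchmarks: wells lacking GST-core106 and wells with excess unlabelled core106 / Repeats: singlicate, one well per compound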
DNA FID counter = displaces DNA intercalator in HCV helicase counter-screen; inhibition, % at 7.9 µM; DNA fluorescent intercalator displacement, fluorescence; AID 1845; 290,000 compounds, 0.17% hits; in the data active = inhibition above about 37%;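 note: 0% = vehicle and 100% = reference compound; higher means more ethidium bromide displaced from hairpin DNA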
Starred values were filed as active, the others as inactive; ? = inconclusive; . = not tested or not shown.

SMILES	MEX-5 binding	CendR NRP1 mod	HCV core dimer	DNA FID counter
OCCN1CCN(c2ncnc3c2ncn3[C@H]2CN(Cc3ccc(Cl)cc3)C[C@@H](CO)O2)CC1	.	-2.3	.	.
CC(=O)Oc1ccc2c(c1)O/C(=C\c1ccncc1)C2=O	?	10.3	-1.3	2.4
O=S1(=O)N[C@@H](Cc2ccccc2)COc2ccc(Cl)cc21	.	5.0	.	.
CCc1n[nH]c(=S)n1/N=C/c1cc(OC)cc([N+](=O)[O-])c1O	-6.9	47.0*	-3.6	-2.2
CCOC(=O)c1ccc(NC(=O)COc2ccc(-n3cnnn3)cc2)cc1	1.5	7.8	58.4*	-8.9
Cc1csc(=O)n1CCC(=O)OCC(=O)Nc1ccc(C(N)=O)cc1	-1.7	23.1*	-4.2	.
CN(Cc1ccccc1)C(=O)c1nc[nH]c1C(=O)N1CCN(c2ccccc2)CC1	.	8.7	.	.
Cc1[nH]c2c(Cl)cccc2c(=O)c1CN1CCCC1	1.5	19.5*	2.9	-1.7
CCN(CC)C(=O)C1=C(C)N(Cc2ccc(C(C)(C)C)cc2)C(=O)C(CC(=O)NCc2ccco2)C1 (stereo unspecified)	.	1.1	.	.
CCCNC(=O)c1cc(C2CCCCN2C(=O)c2ccc3ccccc3c2)on1 (stereo unspecified)	.	-3.3	.	.
CCOC(=O)c1[nH]c2ccc(Br)cc2c1NC(=O)CCN1CCCC(C)(C)C1	1.0	29.2*	-5.9	10.4
COc1cnn(-c2cccc(Cl)c2)c(=O)c1Cl	0.6	14.1	1.9	.
CS(=O)(=O)c1ccc2nc(NC(=O)CCS(=O)(=O)c3ccccc3)sc2c1	1.4	0.5	-2.1	-8.8
Cc1ccc(S(=O)(=O)Nc2ccc(C(=O)Nc3cc(C)on3)cc2)cc1	-0.5	-8.8	-3.0	-10.9
N#C/C(=C\c1ccc(-c2nc3ccccc3s2)o1)C(N)=O	-8.4	-35.6	-9.7	2.0
CCN(CC)CCC(=O)Nc1cccc2c1C(=O)c1ccccc1C2=O	-1.5	98.1	0.8	69.1*
COCCN1C(=O)CCC1(C)c1nnnn1Cc1ccccc1 (stereo unspecified)	.	19.6	.	.
CCOC(=O)c1ccc2c(c1)C1C=CCC1C(C(=O)OCC)N2 (stereo unspecified)	-0.6	11.8	54.6*	-11.6
CCN(C[C@H]1N[C@@](Cc2ccccc2)(C(=O)OC)[C@H]2C(=O)N(Cc3ccccc3)C(=O)[C@@H]12)S(=O)(=O)c1ccc(OC)cc1	.	26.1*	.	.
CN1CCN(CC(=O)Nc2cc(N(C)C)nc3ccccc23)CC1	-0.8	0.1	-2.6	73.4*
CC(C)NC(=O)CSc1nnc(-c2ccc3ncccc3c2)n1C	0.9	25.1*	0.1	-4.3
Cc1ccc(-c2cc([C@H]3[C@@H]4C=CCC[C@@]4(C)C(=O)N3Cc3ccccc3)ccc2F)cc1	1.6	6.1	18.1	.
COC(=O)C1=C(C)N(c2ccccc2)/C(=C/c2ccco2)C1=O	-28.4*	-154.3	-0.3	-11.5
Cc1ccc(Cn2c(SC(C)C(N)=O)nc3ccccc3c2=O)cc1 (stereo unspecified)	0.9	11.3	0.3	-1.4
CCCC(C)NC(=S)NC(=O)c1cc(S(=O)(=O)N2CCOCC2)ccc1C (stereo unspecified)	4.9	-1.6	3.4	-31.0
SMILES	MEX-5 binding	CendR NRP1 mod	HCV core dimer	DNA FID counter
C[C@@H]1CN([C@@H](C)CO)C(=O)CCCn2nncc2CO[C@@H]1CN(C)S(=O)(=O)c1cccc(F)c1	.	1.4	.	.
Nc1nc(-c2ccccc2)nc2nonc12	.	-1.2	.	.
CCN1CCN(c2cc(C)c3cc(NC(=S)NCCN(C)C)ccc3n2)CC1	1.0	3.0	-2.5	49.4*
COc1ccc(CN2CC[C@@H]3CN(C(C)=O)[C@H](c4ccccc4Br)C[C@@H]32)cc1	.	-2.6	.	.
CCN(CC)CCNC(=O)c1ccc2c(c1NCCO)C(=O)c1ccccc1C2=O	-17.4	-1.5	-24.1	41.7*
Cc1ccc(-c2cc(C(=O)N3CCCc4ccccc43)c3ccccc3n2)cc1	-0.1	8.7	6.2	-6.5
O=C1C=C(c2ccccc2)CC(c2cccs2)C1n1cnc([N+](=O)[O-])c1 (stereo unspecified)	2.1	1.7	47.3*	-14.2
CCNC(=O)C(=O)NCC1OCCCN1S(=O)(=O)c1ccc(F)cc1C (stereo unspecified)	-1.4	4.0	6.1	-10.1
Cc1ncc(CO)c2c1Oc1nc(-c3ccccc3F)nc(SCC(=O)N(C)c3ccccc3)c1C2	1.8	-37.6	53.1*	-60.8
O=C(NCc1ccc(/C=c2\sc3n(c2=O)CCN=3)o1)C(=O)Nc1ccccc1	-0.6	.	58.7*	-5.5
CC1(C(=O)NCc2cccs2)Cc2c(-c3ccc(C(N)=O)cc3)ccnc2O1 (stereo unspecified)	.	0.9	.	.
CN(CC(=O)Nc1ccc(Cl)c(C(F)(F)F)c1)C(=O)COc1cccc2cccnc12	.	-1.9	.	.
Cc1c2cc[n+](CCN3CCCCC3)cc2c(C)c2c1[nH]c1ccc(O)cc12	.	33.9*	.	.
COc1ccc(NC(=O)CN(C)C(=O)c2ccc(C)c(S(=O)(=O)N3CCCCC3)c2)cc1	.	-3.4	.	.
Cc1cccc(C(=O)c2c(N)sc3c2CCCC3)c1	3.0	-33.5	49.0*	-14.8
COC(=O)C1=CN(c2ccc(N3CCOCC3)cc2)C(N)=C(C#N)C1c1cccc(OC)c1OC (stereo unspecified)	.	-13.8	.	.
NC(=S)N/N=C/c1ccccc1O	-2.8	-5.9	-3.7	-7.3
CCOC(=O)c1oc2c(CN3CCN(C)CC3)c(O)c(CC)cc2c(=O)c1-c1nc2ccccc2s1	.	-2.0	.	.
Cc1ccccc1Oc1ccc2c(c1)[C@@H]1C[C@H](N(C)C(=O)c3ccc(C#N)cc3)[C@H]([C@H](C)O)C(=O)N1CC2	.	11.5	.	.
C=CCn1c(O)c(N=NC(=O)CNC(=O)/C=C/c2ccco2)c2ccccc21	-1.3	-17.8	49.0*	-12.5
CC(C)(C)OC1NS(=O)(=O)OCC1NCOC(Cl)(Cl)Cl (stereo unspecified)	0.7	25.9*	-18.0	11.5
CC(C)(C)OC(=O)N[C@H](C(=O)OC(C)(C)C)c1ccccc1	.	36.2*	.	.
CC(Nc1nc(-c2ccc(F)cc2)cs1)c1nc2cc(Cl)c(Cl)cc2n1CCCO (stereo unspecified)	2.0	3.1	-19.3	.
O=C(CSc1nnc(-c2ccco2)c(-c2ccco2)n1)Nc1ccccc1	-2.4	-11.2	50.8*	-9.0
COc1ccc(C(OCC(O)CNCCc2ccccc2)c2ccc(OC)cc2)cc1 (stereo unspecified)	-2.9	10.4	.	40.5*
O=C(c1ccccc1)C(CN1CCCCC1)c1ccccc1 (stereo unspecified)	.	-1.3	.	.
CCOC(=O)c1cc(-c2ccco2)nc2c1c(C)nn2-c1ccccc1	-3.2	-10.9	58.7*	-6.0
CCOC(=O)/C(C#N)=C/c1ccc(-c2ccsc2C(=O)OC)o1	-54.7*	-41.8	2.7	-0.2
O=C(CN1C(=O)NC2(CCCC2)C1=O)Nc1cc(S(=O)(=O)N2CCCCC2)ccc1Cl	.	-6.4	.	.
